A selection: hits, their analogues and other compounds. The true share with any hit is near 29%.
CYP2C19 activ – increases human CYP2C19 enzyme activity. P33261. recombinant CYP2C19, luciferin-H EGE luminescence; hits give high values; 0 = fully inhibited enzyme, 1 = untreated enzyme. activation factor at 5 µM. 96,000 tested, under 10 active. AID 1025;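 active = activation factor of at least 2 at 5 µM in the primary screen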
Target sequence (P33261 whole entry, looked up): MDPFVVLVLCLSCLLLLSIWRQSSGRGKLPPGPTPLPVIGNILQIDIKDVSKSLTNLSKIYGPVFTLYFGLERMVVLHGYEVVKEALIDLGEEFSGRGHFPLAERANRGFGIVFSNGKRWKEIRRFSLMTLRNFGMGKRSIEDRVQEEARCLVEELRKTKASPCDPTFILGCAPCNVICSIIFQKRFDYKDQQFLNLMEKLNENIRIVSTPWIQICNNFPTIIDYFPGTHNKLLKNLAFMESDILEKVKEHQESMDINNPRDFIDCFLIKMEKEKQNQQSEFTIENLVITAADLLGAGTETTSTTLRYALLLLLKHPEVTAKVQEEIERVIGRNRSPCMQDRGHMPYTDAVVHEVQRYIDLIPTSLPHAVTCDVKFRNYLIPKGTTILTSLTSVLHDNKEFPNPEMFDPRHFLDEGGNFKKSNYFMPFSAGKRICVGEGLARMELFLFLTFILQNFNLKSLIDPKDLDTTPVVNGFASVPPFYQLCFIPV
Ecoli WT expand – E. coli BW25113 growth inhibition, expanded screen. growth inhibition, % at 100 µM. actives 0.15% (n = 98,000). OD600 absorbance;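 active = growth inhibition above about 50% at one test dose, limit read from the data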;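 note: growth measured after 20 h incubation at 37 °C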
CYP2C19 inh – human CYP2C19 inhibition. P33261. inhibition, % at 5 µM. actives 21% (n = 96,000). CYP2C19 Supersomes, luciferin-H EGE luminescence, 30 min;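 active = CYP2C19 inhibition above a set limit at 5 µM in the primary screen, cut at about 50% in these data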
CYP2C9 activ – activators of human CYP2C9; recombinant CYP2C9, luciferin-H conversion, luminescence; hits give high values; factor 1 = untreated enzyme, 0 = blocked; activation factor at 5 µM; actives 1.4% (n = 96,000); AID 1024;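 active = activation factor of 2 or more for CYP2C9 at a 5 µM dose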
Ecoli tolC – E. coli tolC mutant growth inhibition; E. coli BW25113 tolC mutant growth, OD615; growth inhibition, % at 10 µM (by protocol); actives 2.2% (n = 65,000);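 active = growth inhibition at or above a cutoff equal to the mean over every tested compound plus 3 SD, cut at about 60% in these data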;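 note: growth measured after 20 h incubation at 37 °C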
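Test system: tolC-deleted E. coli BW25113; medium: LB with kanamycin 50 µg/mL; compound: single-point testing at 10 µM; incubation: 20 h compound exposure of bacteria at 37 °C; signal: OD at 615 nm; evaluation: growth inhibition in percent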
CYP2C9 inh – inhibitors of human CYP2C9; P11712; CYP2C9 Supersomes, luciferin-H conversion, luminescence; inhibition, % at 5 µM; actives 20% (n = 96,000);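 active = blocking of liver enzyme CYP2C9 beyond about 50% at 5 µM, limit read from the data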
Each line names hits and unclear results; the compound was inactive in the other large screens.

Cc1cc(C)n(S(=O)(=O)c2cc(Cl)ccc2Cl)n1	CYP2C19 inh 59
Oc1ccc(N2CCN(C(c3cccs3)c3nnnn3CCc3ccccc3)CC2)cc1 (stereo not drawn)	none
CCOc1ccc(CNc2ncnc(N)n2)cc1	none (no result: Ecoli tolC)
Cc1nc(-c2ccccn2)sc1C(=O)Nc1ccc(F)cc1F	none (no result: Ecoli tolC)
O=C(Nc1ccc2c(c1)OCO2)c1ccc(Br)o1	CYP2C19 inh 85, CYP2C9 inh 60 (no result: Ecoli tolC)
C/C(=N\n1nnnc1Nc1ccccc1)c1ccc(N)cc1	none
CCN(CC)CCOC(=O)c1c(C)oc2ccc(OC)cc12	none
COc1ccccc1-n1c(CNC(=O)c2ccco2)nnc1SCC(=O)Nc1cc(C)ccc1C	CYP2C9 activ 2
Cc1ccc(S(=O)(=O)NCc2nnc(SCC(=O)Nc3cccc(C)c3C)n2C)cc1	none (no result: Ecoli tolC)
Cc1ccccc1Cn1ccc(NC(=O)c2cnn3c2NC(c2ccccc2)CC3C(F)(F)F)n1 (stereo not drawn)	CYP2C19 inh 67, CYP2C9 inh 96 (no result: Ecoli tolC)
CN(C(=O)c1ccncc1)C1CC(C)(C)N(O)C(C)(C)C1	CYP2C19 inh 96
Cc1onc(-c2ccccc2)c1-c1nc2ccccc2c(=O)o1	CYP2C19 inh 51 (no result: Ecoli tolC)
CC(C)CC(=O)Nc1ccccc1-c1nnn(CC(=O)N2CCOCC2)n1	none
O=C(NC(NC(=S)Nc1ccc(Cl)cc1Cl)C(Cl)(Cl)Cl)c1cccc([N+](=O)[O-])c1 (stereo not drawn)	CYP2C9 inh 88 (no result: Ecoli tolC)
COC(=O)c1ccc(Oc2c(C)oc3c(CN4CCN(C)CC4)c(O)ccc3c2=O)cc1	none
CC(C)NC(=O)CN1C(=O)NC(CCc2ccccc2)C1=O (stereo not drawn)	none (no result: Ecoli tolC)
COC(=O)CN(c1ccc(OC)cc1)S(=O)(=O)c1c(C)noc1C	none
CCn1c(=O)c(NC(=O)c2ccccc2)c2n(c1=S)CCCCC2	CYP2C9 inh 54 (no result: Ecoli tolC)
COC(=O)c1ccc(Cn2cnc3c(cnn3-c3ccc(Cl)cc3)c2=O)o1	none (no result: CYP2C19 activ, Ecoli WT expand, CYP2C19 inh, CYP2C9 activ, CYP2C9 inh)
CCC(=O)c1cc(F)c(N2CCN(C(=O)Cc3ccccc3)CC2)cc1C	CYP2C19 inh 85, CYP2C9 inh 84
Cc1onc(-c2ccccc2)c1C(=O)Nc1ccncc1	CYP2C19 inh 92, CYP2C9 inh 90
Cc1ccc(C)c2[nH]c(=O)c(CN(CC3CCCO3)S(=O)(=O)c3ccc4c(c3)OCCO4)cc12 (stereo not drawn)	Ecoli tolC 60, CYP2C9 inh 61
Cc1ccc(NC(=O)CCC(=O)NNC(=O)c2cccs2)c(C)c1	none (no result: Ecoli tolC)
CC(C)CNC(=S)NC1CC2CCC(C1)N2Cc1ccccc1 (stereo not drawn)	none (no result: CYP2C19 activ, CYP2C19 inh, CYP2C9 activ, Ecoli tolC, CYP2C9 inh)
N#Cc1nc(-c2ccccc2F)oc1NCCc1ccccc1	none (no result: Ecoli tolC)
N#Cc1c(N)nc2c(c1N)CC(=O)N2c1ccccc1-c1ccccc1	CYP2C19 inh 95.9, CYP2C9 inh 86.9
COC(=O)c1cn(NC(=O)c2cc(OC)cc(OC)c2)c(=O)c2ccccc12	CYP2C9 inh 78 (no result: Ecoli tolC)
CC(C)Cn1c(N)c(C(=O)COC(=O)c2ccncc2)c(=O)n(C)c1=O	CYP2C9 inh 53
COC(=O)CC(NS(=O)(=O)c1cccs1)c1ccccc1Cl (stereo not drawn)	CYP2C19 inh 94 (no result: Ecoli tolC)
Cc1cccc(NC(=O)CS(=O)(=O)c2cn(C)c3ccccc23)c1C	none
COCCCn1cnnc1SCC(=O)Nc1ccc(S(=O)(=O)N2CCCC2)cc1	none (no result: Ecoli tolC)
Cc1nc(SCn2nnc3ccccc3c2=O)nc(C)c1C	CYP2C19 inh 75
O=C(OCC(=O)N1CCN(C(=O)c2ccco2)CC1)c1cc(-c2ccc(Cl)c(Cl)c2Cl)nc2ccccc12	CYP2C9 inh 69 (no result: Ecoli tolC)
CC(C)NC(=O)c1ccc(-c2cccc(C(F)(F)F)c2)o1	none (no result: Ecoli tolC)
COc1ccc(OC)c(Nc2cc(C)nc3ccccc23)c1	CYP2C19 inh 56
Cc1cccc(-n2ncc3c(NCc4ccccn4)ncnc32)c1	none
Cc1ccc(-n2c(C)cc3c2CCCC3=O)cc1	none
O=C(Nc1ccc2c(c1)OCCO2)c1ccc(Cl)c(S(=O)(=O)N2CCOCC2)c1	CYP2C19 inh 63
c1cc2c3c(cccc3c1)NC1(CCCCCC1)N2	CYP2C19 inh 87, CYP2C9 inh 62
Cc1ccc(-c2cc(-c3ccccc3)c(C#N)c(N)n2)o1	none
Fc1ccc(CSc2nc3ncccc3[nH]2)cc1	CYP2C19 inh 82, CYP2C9 inh 51
Cc1ccc(Nc2nc(-c3c(C)nc4ncccn34)cs2)cc1	CYP2C9 activ 2 (no result: Ecoli tolC)
Cn1c(Cn2c(=O)sc3ccccc32)nnc1SCC(=O)N1CCc2ccccc21	none (no result: CYP2C19 activ, CYP2C19 inh, CYP2C9 activ, CYP2C9 inh)
COCCn1c(C)cc(C(=O)CSc2nnc3ccccn23)c1C	CYP2C19 inh 71
C=CCSc1nnc2c(n1)OC=Nc1ccccc1-2	none
O=C(OC(C(=O)NCc1cccs1)c1ccccn1)c1cccs1 (stereo not drawn)	CYP2C19 inh 59
COc1ccc(OC)c(S(=O)(=O)N2CCC(C(=O)NCc3ccccc3)CC2)c1	CYP2C9 activ 3.7
CCOc1nnc(C)c2c(C)n(-c3cccc(OC)c3)nc12	none (no result: Ecoli tolC)
COc1ccc(-c2noc(CCC(=O)N3CCN(c4cc(C)ccc4C)CC3)n2)cc1	CYP2C19 inh 65, CYP2C9 inh 78
COc1ccc(-c2csc(Nc3cccnc3)n2)cc1OC	CYP2C19 inh 79.1 (no result: Ecoli tolC)
COCCCNC(=O)C(C#N)c1nc2ccccc2nc1N1CCN(Cc2ccccc2)CC1 (stereo not drawn)	CYP2C19 inh 92, CYP2C9 inh 93
Cc1cc(-c2ccc(Cl)cc2)c(C#N)c(N)n1	none (no result: Ecoli tolC)
Cc1nn(Cc2ccc(Cl)cc2)c(C)c1NC(=O)c1cc(-c2ccco2)on1	none
C=CCn1c(SCC(=O)c2ccc(CNC(C)=O)o2)nc2scc(C3CC3)c2c1=O	CYP2C19 inh 57, CYP2C9 inh 73
COc1ccc(CCn2c(C)cc3c(c2=O)C(c2ccc4c(c2)OCO4)C(C#N)=C(N)O3)cc1OC (stereo not drawn)	none
CC(C)CC(=O)N1CCN(C(=O)CCC2CCCC2)CC1	none
Cc1ccccc1OCC(=O)NC(=S)Nc1ccc2c3c(cccc13)CC2	none (no result: Ecoli tolC)
O=C(CCCN1C(=O)CCC1=O)Nc1ccc2c(c1)OCCO2	none
COc1ccc(C2NC(=O)c3ccccc3O2)c(OC)c1OC (stereo not drawn)	CYP2C19 inh 85, CYP2C9 inh 70
COCc1cc(=O)n2[nH]c(-c3cccc(Br)c3)cc2n1	CYP2C19 inh 95
Cc1ccc(NC(=O)C2COc3ccccc3O2)nc1 (stereo not drawn)	CYP2C19 inh 89.8 (no result: Ecoli tolC)
Brc1ccc(Nc2nc3ccccc3n3nnnc23)cc1	none (no result: Ecoli tolC)
O=C(Cn1c(=O)n(Cc2ccco2)c(=O)c2c3c(sc21)CCCCC3)Nc1ccccc1	none (no result: Ecoli tolC)
COCCn1c(=O)c2cc3c(=O)n(CCOC)c(=O)c3cc2c1=O	none (no result: Ecoli tolC)
CCOc1cc(S(=O)(=O)N2CC=C(c3ccc(F)cc3)CC2)c(OCC)cc1-n1cnnn1	CYP2C9 inh 93

Screening data: PubChem, several laboratories
